Assays:
[1] = Plasma concentration in ip dosed Wistar rat at anxiolytic MED administered as suspension after 45 mins during Vogel punished drinking conflict test; format: ADME, organism-based
Method in brief: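 Vehicle was a suspension containing 5% Tween 80, given i.p. at the Vogel minimum effective dose. Plasma was sampled about 45 min after dosing, right after the Vogel punished drinking test.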

Rattus norvegicus [2] = experiment: Anxiolytic activity in po dosed Wistar rat assessed as reduction in ultrasonic vocalization; format: functional
[3] = Clearance in female Crl:CD(SD) rat at 0.5 mg/kg, iv; format: ADME, organism-based; conditions: in vivo
[4] = Clearance in female beagle dog at 0.5 mg/kg, iv administered as infusion; format: ADME, organism-based, Canis lupus familiaris; conditions: in vivo
[5] = Tmax in male Crl:CD(SD) rat at 4.5 mg/kg, po; format: ADME, organism-based; conditions: in vivo
Method in brief: (§1)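 Single-dose PK: i.v. and oral dosing in Crl:CD(SD) rats and beagle dogs, plus a pilot oral nasogastric study in Cynomolgus monkeys using a Type IV lipid formulation. Rat i.v. vehicle was 80% cosolvent. Monkeys were fasted from 2 h before until 2 h after dosing, n=3 per sex. Rats also received [14C]-labelled compound orally at 50 mg/kg, with total radioactivity followed. Parameters are means; monkey values are medians.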

Rattus norvegicus [6] = experiment: Terminal elimination half life in female Crl:CD(SD) rat at 50 mg/kg, po using [14C]labeled compound; format: ADME, organism-based; conditions: in vivo; method in brief: as §1
Rattus norvegicus [7] = experiment: Toxicity in po dosed Harlan-Wistar rat assessed as effect on ambulatory movement at 10 to 30 mg/kg, po by photocell-based activity monitor test; format: organism-based; conditions: in vivo
Method in brief: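 Male Wistar rats were given 0, 10, 30 or 50 mg/kg p.o. Spontaneous locomotor activity (ambulatory movement) was recorded in a photocell-based activity monitor.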

concentration at 0.75 h [1]: 51.1 nM | clearance [3]: 14.3 mL/min/kg | clearance [4]: 9.22 mL/min/kg | Tmax [5]: 45 min | beta t1/2 (Rattus norvegicus [6]): 8 h
Compound: N#Cc1cccc(S(=O)(=O)c2cnc3cc(F)ccc3c2-c2ccc(Cl)cc2)c1
Activity (Rattus norvegicus [2]): Dose-dependent effect | ED50 (Rattus norvegicus [2]): 1.5 mg/kg | Activity (Rattus norvegicus [7]): Non-Toxic
